System: MS2 coat protein
Test: apparent Kd, MS2 coat protein; higher = weaker binding; RNA-MaP array
Procedure, shortened: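 Apparent Kd was taken as the median of binding curves fitted cluster by cluster. The designed RNAs were made by transcription of sequenced DNA templates on an Illumina sequencing chip and exposed to fluorescently labeled MS2 coat protein (1.5 nM to 3 μM) at room temperature, with or without input ligand, for 0.8–1.5 h at the lowest and 10–20 min at the highest concentrations. Any design measured on fewer than 10 clusters was left out.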

[1] = designed as: ON switch for flavin mononucleotide, no ligand
[2] = ligand present: flavin mononucleotide, designed as: ON switch for flavin mononucleotide
[3] = designed as: OFF switch for tryptophan, no ligand
[4] = ligand present: tryptophan, designed as: OFF switch for tryptophan
[5] = designed as: OFF switch for flavin mononucleotide, no ligand
[6] = ligand present: flavin mononucleotide, designed as: OFF switch for flavin mononucleotide
[7] = designed as: ON switch for theophylline, no ligand
[8] = ligand present: theophylline, designed as: ON switch for theophylline

| Sequence | apparent Kd [1] [nM] | apparent Kd [2] [nM] | apparent Kd [5] [nM] | apparent Kd [6] [nM] | also measured |
| --- | --- | --- | --- | --- | --- |
| CUUCCCACGUAGAAGGUGCACCAGUUAACCAAUAACAGGUUGACAUGAGGAUCACCCAUGUUUCGCAAGGAUAUACUGUUCACG | 48.5 | 34.8 | – | – | – |
| UUAGAAUACUAAGGAUAUGAUUAUGGCGCACCGCUGUCCGGUGUACAUGAGGAUCACCCAUGUAAUCAGAAGGUAGACUUGUCC | 9.94 | 8.91 | – | – | – |
| AGCAGCCCUAAAGGAUAUUUGCGCGAGCAAAGCAAAGAAGGUUAAGGGUGGGCUUCAGAGACUACAUGAGGAUCACCCAUGUCC | 448 | 112 | – | – | – |
| AACAUGAGGAUCACCCAUGUUAGAAUAACAACGGAAAUAACAGAGGAUAUCGUUAAUUAAUAGCGCGAGAAGGCAGAAUUCAAA | 6.86 | 5.95 | – | – | – |
| GGCGAUCAGUGAGGAUAUUCCGCGCAAAUACUAGAAGAAGGCACGUAUCAAGGGUUCAGAACAUGAGGAUCACCCAUGUCAAGC | 14 | 10.1 | – | – | – |
| ACGAACAUGAGGAUCACCCAUGUUGUUUCUAAGACUCGGUCAAGAAGGUGUCGUUACGAGUCGAACAAGGAUAUUGAUCCGAAC | 28.6 | 20.6 | – | – | – |
| AAGCCCAGGACGGCCGCCACUGUAAAAUGGUGGUUCGCCUGUAAGAACAUGAGGAUCACCCAUGUCAGGACCGGGUCCACGAGUU | – | – | – | – | apparent Kd [3]: 17.6 nM; apparent Kd [4]: 27.1 nM |
| CCGGAGACCGUGUCAGCGGAAGCAAGAACACGAGGACCGGUACGGCCGCCACUCGAAAGAAGACAUGAGGAUCACCCAUGUCCAU | – | – | – | – | apparent Kd [3]: 12 nM; apparent Kd [4]: 13.9 nM |
| UUGAUAGCAGGAUAUACCAGUCAUGUCUCGCAAUUUACCCGACAUGAGGAUCACCCAUGUAGAAGGGCUGUUUA | – | – | 15.3 | 14.5 | – |
| AUUUUGGGAGGAUAUACAUGAGGAUCACCCAUGUUUUAGAACGUAAGAGAAUCCGGAGGUAGAAGGCCCUUCUG | – | – | 180 | 212 | – |
| AGGAGACAUGAGGAUCACCCAUGUCCAGAUACCAGAAUGUCUUUGUUCCCUUGGCAGCUGUGGAAAUCUGACCUGCCUCGGUCUG | – | – | – | – | apparent Kd [7]: 14.2 nM; apparent Kd [8]: 15.7 nM |
| GCGGUCCACUUGGAUACCAGCAGAUUAAUAAACAUGAGGAUCACCCAUGUAAGCGCCUUGUGCCCUUGGCAGCCAGGGUGGUCAG | – | – | – | – | apparent Kd [7]: 83.8 nM; apparent Kd [8]: 46.3 nM |
| GACAAGACAGGAUAUACAUAUAUGUAGCACGAAGAGUUAAGACAUGAGGAUCACCCAUGUAGAAGGGUCAUAAA | – | – | 19.2 | 17.7 | – |
| AGAUCACAUGAGGAUCACCCAUGUCAGGAACUAAGGUACGCUAGAAGGCCGGAUAUGCGGGAAGCGGAGGAUAUAGCAAGCAUC | 40.8 | 19.6 | – | – | – |
| UCUUGACAUGAGGAUCACCCAUGUCACAUUUCUAGAGGAUAUAUACAUGUUGAUCUCUGUAUAGAAGGCUAAGUCG | 18.5 | 11.7 | – | – | – |
| UGGUAGUUGGAGAAGGGAUCGUCGGAACCCAGAUCAGGAUAUCCGACUACAUGAGGAUCACCCAUGUCCUAUCAGUACAAGUAC | – | – | 20.2 | 41 | – |
| UUAGGUGCAGGAUAUACAAGACUUAGUAGGAUACCAGACCUACAUGAGGAUCACCCAUGUAGAAGGGCAAUGCA | – | – | 20.6 | 16.9 | – |
| UCCUUACACAUGAGGAUCACCCAUGUAUCCACAGGUUGAGGGCAGGAUAUACAUAAUUUGACCUUGUAGAAGGGCCUGACAAAA | – | – | 213 | 103 | – |
| UCGGAUACUGUAGGAUAUCGACCAAAUUUUCCUCGAGAAGGACAUCUAUAUAUAGAGAACAUGAGGAUCACCCAUGUGUUUUUG | – | – | 15 | 15.2 | – |
| GUUUUGGUACGAGGAUAUAAUGCCCUUGGAGAGUUAGAAGGCGUACGGGCUGUCCAUUAGAUACAUGAGGAUCACCCAUGUGAG | – | – | 14.7 | 12.2 | – |
| GUACAUUUUGCAGGAUAUGUUCAAUACAUGAGGAUCACCCAUGUUCCCUGCUCGGGUCGAGCAUAACAGAAGGGCACUAUAUGU | 28.9 | 12.1 | – | – | – |

| Sequence | apparent Kd [1] [nM] | apparent Kd [2] [nM] | apparent Kd [5] [nM] | apparent Kd [6] [nM] | also measured |
| --- | --- | --- | --- | --- | --- |
| UAUUGGAUGACAGGAUAUCUACGAAGAAGUUGACAUGAGGAUCACCCAUGUAGGGUGUGGAGCAUAGAGAAGGGUCAGAACCUC | – | – | 702 | 440 | – |
| GUGAAACAUGAGGAUCACCCAUGUUAGGAUAUAGGUAACCUAGUACAUGAUCUGCUGGCUAGAAGGAACUGGAU | – | – | 14.2 | 11.5 | – |
| UUCUUGUCAGGAUAUGGCCCAGAGUCUAAGGCACCGAACGGCCAGAAGGGACAUGAGGAUCACCCAUGUAUCCU | – | – | 16.3 | 82.8 | – |
| CUUGGAAGACAGAAGGGCAUCCACCCGGGACCAGCAGGAUAUGUCAACGGUAGCCGAAAACAUGAGGAUCACCCAUGUCAGAAG | 75.8 | 30.1 | – | – | – |
| GACUUGCAAGAGAAGGCGGCCACCAAUCAUCGGAGUGUAAACUCUACAUGAGGAUCACCCAUGUCCGAGGAUAUCUUCAUCAGU | 59.9 | 69.8 | – | – | – |
| AAAUCAAAGCAGAAGGAACAAUAAGCAUAAAGGUUAGGAUAUGCGUCAACGCAAAGUACAUGAGGAUCACCCAUGUUUAUAAGC | 7.37 | 6.77 | – | – | – |
| GGUACGGCAGGAUAUGGCCUGGACUACAUGAGGAUCACCCAUGUCUUGCAGAAUGUCUAGCCAGAAGGGCCAUGAA | – | – | 14.6 | 8.52 | – |
| GGAAGUCAAGGAUAUACAUGAGGAUCACCCAUGUCAGGUGCCAAUUAUGUUCUAUAGUGUAGAAGGUGACAAUG | – | – | 112 | 183 | – |
| GGGUGAAGUGAGAAGGUUGGUGCUAGUUAAUUCAAAGGAUAUCAUUACUACGACAUGAGGAUCACCCAUGUAGCUGUACUGGAA | – | – | 14.3 | 12.4 | – |
| ACAUGGAGGACAGGAUAUCCAUCUGGCCACCACGGAGAAGGGUCCACCCGACAUGAGGAUCACCCAUGUAUCAACGUGAUGAGU | 23 | 18.1 | – | – | – |
| CGAUACAAAUAAAGCGUUCGUCCGCCAGAUACCAGAUUCAUUUCCAUCCCUUGGCAGCUGUCGACAUGAGGAUCACCCAUGUUUG | – | – | – | – | apparent Kd (designed as: OFF switch for theophylline, no ligand): 18.3 nM; apparent Kd (ligand present: theophylline, designed as: OFF switch for theophylline): 20.9 nM |
| GCUAGCGGUAAGAAGGCAUAGACCAAAACUUCAUGAGGAUAUUAUUUGCGGCAUUCGCUCCAAGGACAUGAGGAUCACCCAUGU | 15.4 | 16.3 | – | – | – |
| CCCAGAUGCUAGAAGGCCUACAUGAGGAUCACCCAUGUAUCCGCUAUCCACACACGCAGGCGGCAGGAGGAUAUAGACGAAGGA | 8.84 | 6.63 | – | – | – |
| CAAAGGAACCAGAAGGCCAUAGGUAAAAUAGUUGGAGGAUAUGGGCACAUGAGGAUCACCCAUGUUCACUGUAAUCAGGAAUAG | 102 | 35.3 | – | – | – |
| UCGCUGUAAGGAUAUACUCCGUUACUGUGUUAUAACGGACCGUAGAAGGUACAUGAGGAUCACCCAUGUGAAGU | – | – | 11.1 | 17.8 | – |
| CACAAGUCGUAGGAUAUCACCACAAAUAGCUGCUGAGAAGGACGGACAUGAGGAUCACCCAUGUGUUCCGCAAU | – | – | 14.8 | 23.8 | – |
| UAUACUAAUGUCAGGAUAUUAUAAAGUAAGAUAUAUAAGAAGGGACAUGAGGAUCACCCAUGUGACAAGGACGA | – | – | 13.4 | 29.8 | – |
| CAAAUGAGAGGAUAUACAAUUAGAUUUCAAAGUCACAUCAGACAUGAGGAUCACCCAUGUAGAAGGCUCGGAUA | – | – | 23.7 | 193 | – |
| CUCUAACAAGGAUAUACAUGUCCCAGGAUCCUAUAGGCUUUACAUGAGGAUCACCCAUGUAGAAGGUGUAUUAC | – | – | 18.7 | 16.4 | – |
| ACGAGGUACACAGGAUAUGCAAACAUGAGGAUCACCCAUGUGUUCGCCAAUAUCGUGAAUGUGUCGCAGAAGGGUGGUAGUCUA | 12.3 | 9.83 | – | – | – |
| ACAUACGAACGAGGAUAUCUCCACAUGAGGAUCACCCAUGUUUGGGUCCGAUAGUAGCGUGCAAAAGAGAAGGCGUGUACAUCC | – | – | 22.8 | 25.5 | – |
